Activity calls are given as the source filed them. The calls are words filed in the database; no cut-off is given here.
What was measured:
[1] = Selectivity index, ratio of CC50 for cytotoxicity against human HepG2 cells to EC50 for antiplasmodial activity against multidrug-resistant Plasmodium falciparum K1 infected in human erythrocytes; format: toxicity, cell-based; conditions: read-out: Ratio CC50/EC50
[2] = Cytotoxicity against human HepG2 cells assessed as reduction in cell viability measured after 72 hrs by MTT assay; format: cell-based
In short: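 HepG2 in MEM with 10% FBS, 5×10³ cells/well; 24 h attachment, then serial dilutions (DMSO <0.5% final) for 72 h at 37 °C, wells checked for precipitate. MTT 0.5 mg/mL for 2 h, formazan in DMSO, A570 with 630 nm reference. Viability versus untreated; doxorubicin positive control; CC50 from dose-response curve, triplicates, mean of three independent experiments.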

Plasmodium falciparum [3] = experiment: Antiplasmodial activity against multidrug-resistant Plasmodium falciparum K1 infected in human erythrocytes assessed as reduction in parasite growth incubated for 72 hrs by SYBR green I fluorescence based assay; format: functional, organism-based; conditions: K1, Erythrocyte
[4] = Aqueous solubility of the compound; format: physicochemical; conditions: buffer
[5] = Aqueous solubility of the compound assessed as precipitation of the compound at >1.9 uM; format: physicochemical; conditions: buffer
Plasmodium falciparum [6] = experiment: Antiplasmodial activity against Plasmodium falciparum 3D7; format: functional, organism-based
[7] = Genotoxicity in human HepG2 cells assessed as induction of DNA strand breaks at 1 mM measured after 2 hrs by alkali comet assay; conditions: hepg2, 1000 µM
[8] = Genotoxicity in human HepG2 cells assessed as induction of alkali labile sites at 1 mM measured after 2 hrs by alkali comet assay; conditions: hepg2, 1000 µM
Plasmodium falciparum [9] = experiment: Antiplasmodial activity against Plasmodium falciparum 3D7 assessed as reduction in parasite development by measuring enriched culture in mid trophozite parasites at 0.3 uM measured after 48 hrs by DAPI/TPT staining based epifluorescence microscopic analysis; format: functional, organism-based
In short: (§1)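 Sorbitol-synchronized (5%) 3D7 blood-stage cultures expressing HA-tagged TPT, grown in RPMI-HEPES with 5% AlbuMAX II, 2% hematocrit, 1% O2/5% CO2, 37 °C; exposed 48 h to 0.3 μM or DMSO. Fixed in 4% PFA/0.0075% glutaraldehyde, Triton-permeabilized, stained with anti-HA plus Alexa 488 secondary and DAPI; imaged by epifluorescence with DIC.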

Plasmodium falciparum [10] = experiment: Inhibition of apicoplast biogenesis in Plasmodium falciparum 3D7 assessed as loss of apicoplast at 0.3 uM measured after 48 hrs by DAPI/TPT staining based epifluorescence microscopic analysis; format: functional, organism-based; in short: as §1
[11] = Toxicity in human hepatocytes assessed as reduction in nuclei number up to 30 uM by microscopic analysis; format: cell-based, Hepatocyte
In short: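 Cryopreserved primary human hepatocytes, 80,000 per collagen-coated well in William's E medium, inoculated with 30,000 NF135 sporozoites/well and centrifuged. Serial drug dilutions added with sporozoites, renewed daily until 4% PFA fixation at day 6. Stained with anti-HSP70 and DAPI; hepatocyte nuclei counted across scanned microscopic fields, treated versus control.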

Plasmodium falciparum [12] = experiment: Inhibition of apicoplast development in Plasmodium falciparum 3D7 assessed as reduction in parasite growth at 0.3 uM measured during 48 hrs of first cycle of parasite development by SYBR green I based fluorescence assay; format: functional, organism-based
In short: (§2)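 3D7 cultures held at 0.3 μM or DMSO across three 48 h cycles, diluted 1/10 each cycle. At 48, 96 and 144 h, aliquots were lysed in SYBR Green I buffer (Tris pH 7.5, EDTA, saponin, Triton X-100) for 1 h at room temperature in the dark. Fluorescence read at 485/538 nm; growth expressed as treated/untreated ratio, n=3, SD.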

[13] = Cytotoxicity against African green monkey Vero cells assessed as reduction in cell viability measured after 48 hrs by MTT assay; format: cell-based; conditions: chlorocebus sabaeus
In short: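 Vero cells in MEM with 10% FBS; 5×10³ cells/well, 24 h attachment, then compound dilutions (DMSO <0.5% final) for 48 h at 37 °C. Precipitate check, MTT 0.5 mg/mL 2 h, DMSO solubilization, A570/630. Viability relative to untreated; doxorubicin control; CC50 from dose-response, triplicates, mean of three independent experiments.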

[14] = Genotoxicity in human HepG2 cells assessed as induction of DNA strand breaks at 5.6 uM measured after 2 to 72 hrs by alkali comet assay; format: cell-based; conditions: hepg2, 5.6 µM, time 2-72 hrs
In short: (§3)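 HepG2 (passage 11-15, EMEM with 10% FBS) exposed to 5.6 or 28 μM for 2 h or 72 h; vehicle 0.5% DMSO; 1 mM MMS 2 h positive control. Alkaline comet: lysis pH 10 at 4 °C 1 h, unwinding 40 min at pH >13, electrophoresis 1 V/cm 20 min. DAPI staining, % tail DNA; median of 50 comets per duplicate gel, mean of three experiments ±SD.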

[15] = Cytotoxicity against CHO cells assessed as reduction in cell viability measured after 24 hrs by MTT assay; format: cell-based, Cricetulus griseus; conditions: chinese hamster
In short: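 CHO cells grown in RPMI with 10% FBS; 5×10³ cells/well, 24 h attachment, then compound dilutions (DMSO <0.5% final) for 24 h at 37 °C. Precipitate check, MTT 0.5 mg/mL 2 h, DMSO solubilization, A570/630. Percent viability against untreated; doxorubicin control; CC50 from dose-response, triplicates, mean of three independent experiments.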

Plasmodium falciparum [16] = experiment: Antiplasmodial activity against Plasmodium falciparum NF135 sporozoites infected in human hepatocytes assessed as reduction in parasite size without affecting parasite number incubated for 3 hrs with daily replacement of fresh medium containing compound until day 6 post infection by fluorescence microscopic analysis; format: functional, organism-based; conditions: Hepatocyte, time 6.0 day
In short: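 Cryopreserved primary human hepatocytes seeded at 80,000/well on collagen I in supplemented William's E, then infected with 30,000 NF135 sporozoites/well from A. stephensi salivary glands. Plates centrifuged 10 min, serial drug dilutions added at infection, washed at 3 h, drug medium renewed daily. Fixed day 6 in 4% PFA, EEFs stained with anti-HSP70 plus DAPI, counted by fluorescence microscopy or high-content imaging.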

Plasmodium falciparum [17] = experiment: (§4) Inhibition of apicoplast development in hepatic stage of Plasmodium falciparum NF135 infected in human hepatocytes assessed as condensation of apicoplast protein ACP signal incubated for 3 hrs with daily replacement of fresh medium containing compound until day 6 post infection by confocal microscopy; format: functional, organism-based; conditions: time 6.0 day
In short: (§5)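 Primary human hepatocytes infected with NF135 sporozoites (30,000/well), drug present from infection, washed at 3 h and renewed daily until fixing at day 6 (4% PFA). Apicoplast stained with anti-ACP antibody, parasites with anti-HSP70, DNA with DAPI, imaged by confocal microscopy. 100 parasites scored as normal or partially/completely altered apicoplast, given as percentage distribution.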

Plasmodium falciparum [18] = experiment: as §4, with “proportion of schizonts with partial and complete alteration” for “condensation”, “apicoplast” for “apicoplast protein ACP”, “signal at 30 uM” for “signal”; format: functional; design: scale not given: the % may be the effect or the level left; conditions: time 6 day; in short: as §5
Plasmodium falciparum [19] = experiment: Antiplasmodial activity against Plasmodium falciparum 3D7 assessed as reduction in parasite development by measuring defect in parasite replication at 0.3 uM measured after 48 hrs by DAPI/TPT staining based epifluorescence microscopic analysis; format: functional, organism-based; in short: as §1
Plasmodium falciparum [20] = experiment: Inhibition of apicoplast biogenesis in Plasmodium falciparum 3D7 assessed as reduction in apicoplast development, elongation and branching at 0.3 uM measured after 48 hrs by DAPI/TPT staining based epifluorescence microscopic analysis; format: functional, organism-based; in short: as §1
[21] = Genotoxicity in human HepG2 cells assessed as induction of alkali labile sites at 5.6 uM measured after 2 to 72 hrs by alkali comet assay; format: cell-based; conditions: hepg2, 5.6 µM, time 2-72 hrs; in short: as §3
[22] = Genotoxicity in human HepG2 cells assessed as induction of DNA strand breaks at 28 uM measured after 2 to 72 hrs by alkali comet assay; format: cell-based; conditions: hepg2, 28 µM, time 2-72 hrs; in short: as §3
[23] = Genotoxicity in human HepG2 cells assessed as induction of alkali labile sites at 28 uM measured after 2 to 72 hrs by alkali comet assay; format: cell-based; conditions: hepg2, 28 µM, time 2-72 hrs; in short: as §3
Plasmodium falciparum [24] = experiment: Inhibition of apicoplast development in Plasmodium falciparum 3D7 assessed as delayed death phenotype at 0.3 uM measured during 48 hrs of three cycles of parasite development by SYBR green I based fluorescence assay; format: functional, organism-based; in short: as §2

| Compound | selectivity ratio [1] | CC50 at 72 h [2] [µM] | EC50 (Plasmodium falciparum [3]) [µM] | solubility [4] | further results |
| --- | --- | --- | --- | --- | --- |
| Fc1ccc(Sc2nc3ccccc3nc2C(Cl)(Cl)Cl)cc1 | 85.6 | 30.8 | 0.36 | Soluble |  |
| FC(F)(F)c1ccc(Sc2nc3ccccc3nc2C(Cl)(Cl)Cl)cc1 | 59.8 | 29.9 | 0.5 | Soluble |  |
| Clc1cccc(Sc2nc3ccccc3nc2C(Cl)(Cl)Cl)c1 | 93.4 | 38.3 | 0.41 | Soluble |  |
| Clc1ccc(Sc2nc3ccccc3nc2C(Cl)(Cl)Cl)cc1 | 77.2 |  | 0.5 |  |  |
| FC(F)(F)Oc1ccc(Sc2nc3ccccc3nc2C(Cl)(Cl)Cl)cc1 | 58.3 | 21 | 0.36 | Soluble |  |
| COc1ccc(Sc2nc3ccccc3nc2C(Cl)(Cl)Cl)cc1 | > 3 | > 1.9 | 0.65 |  | solubility [5]: Insoluble |
| Cc1ccc(Sc2nc3ccccc3nc2C(Cl)(Cl)Cl)cc1 | 46.5 | 69.7 | 1.5 | Soluble |  |
| Clc1ccccc1Sc1nc2ccccc2nc1C(Cl)(Cl)Cl | 73.8 | 36.9 | 0.5 | Soluble |  |
| O=[N+]([O-])c1ccc(Sc2nc3ccccc3nc2C(Cl)(Cl)Cl)cc1 | 79.6 | 19.9 | 0.25 | Soluble |  |
| O=C1C(O)=C([C@H]2CC[C@H](c3ccc(Cl)cc3)CC2)C(=O)c2ccccc21 [ATOVAQUONE] |  | > 15.6 | 0.001 |  |  |
| Oc1cc(Cl)ccc1Oc1ccc(Cl)cc1Cl [TRICLOSAN] |  |  |  |  | EC50 (Plasmodium falciparum [6]): 1.55 µM |
| c1ccc(Sc2cnc3ccccc3n2)cc1 |  | > 50 | > 50 |  |  |
| CCN(CC)CCCC(C)Nc1ccnc2cc(Cl)ccc12 (configuration not stated) [CHLOROQUINE] |  |  | 0.8 |  |  |
| ClC(Cl)(Cl)c1nc2ccccc2nc1Sc1ccc(Br)cc1 | 93 | 42.2 | 0.46 | Soluble |  |
| C[C@H]1c2cccc(O)c2C(=O)C2=C(O)[C@]3(O)C(=O)C(C(N)=O)=C(O)[C@@H](N(C)C)[C@@H]3[C@@H](O)[C@@H]21 [DOXYCYCLINE] | 3.3 |  | 6 |  |  |
| FC(F)(F)c1nc2ccccc2nc1Sc1ccccc1 |  | > 50 | > 50 |  |  |
| COS(C)(=O)=O [METHANESULFONIC ACID METHYL ESTER] |  |  |  |  | Activity [7]: Toxic; Activity [8]: Toxic |
| Clc1ccc(Sc2nc3ccccc3nc2C(Cl)(Cl)Cl)c(Cl)c1 | > 34.7 | > 31.2 | 0.9 | Soluble |  |
| ClC(Cl)(Cl)c1nc2ccccc2nc1Sc1ccccc1 | 175 | 56 | 0.32 | Soluble | Activity (Plasmodium falciparum [9]): Active; inhibition (Plasmodium falciparum [10]): Active; Activity [11]: Non-Toxic; Activity (Plasmodium falciparum [12]): Active; CC50 at 48 h [13]: 63.5 µM; Activity [14]: Non-Toxic; CC50 at 24 h [15]: 58.5 µM; Activity (Plasmodium falciparum [16]): Dose-Dependent Effect; inhibition (Plasmodium falciparum [17]): Active; Activity (Plasmodium falciparum [18]): 93%; Activity (Plasmodium falciparum [19]): Active; inhibition (Plasmodium falciparum [20]): Active; Activity [21]: Non-Toxic; Activity [22]: Non-Toxic; Activity [23]: Non-Toxic; Activity (Plasmodium falciparum [24]): Active |
| Fc1cccc(Sc2nc3ccccc3nc2C(Cl)(Cl)Cl)c1 | 116 | 35.9 | 0.31 | Soluble |  |
| Fc1ccccc1Sc1nc2ccccc2nc1C(Cl)(Cl)Cl | 127 | 40.5 | 0.32 | Soluble |  |
| COc1ccccc1Sc1nc2ccccc2nc1C(Cl)(Cl)Cl | 56.8 | 42.6 | 0.74 | Soluble |  |
| COc1ccc(Cl)c(Sc2nc3ccccc3nc2C(Cl)(Cl)Cl)c1 | 127 | 58.4 | 0.46 | Soluble |  |
| Cc1nc2ccccc2nc1Sc1ccccc1 |  | > 25 | > 50 |  | Activity (Plasmodium falciparum [24]): inactive |
| Clc1cccc(Sc2nc3ccccc3nc2C(Cl)(Cl)Cl)c1Cl | 112 | 34.6 | 0.31 | Soluble |  |

Source: ChEMBL document CHEMBL4828728, “Antiplasmodial 2-thiophenoxy-3-trichloromethyl quinoxalines target the apicoplast of Plasmodium falciparum” (Eur J Med Chem, 2021)
